In data set [1] the target is T1, Nuclear receptor subfamily 1 group D member 1 (Homo sapiens) (UniProt P20393).
T1 sequence (whole entry): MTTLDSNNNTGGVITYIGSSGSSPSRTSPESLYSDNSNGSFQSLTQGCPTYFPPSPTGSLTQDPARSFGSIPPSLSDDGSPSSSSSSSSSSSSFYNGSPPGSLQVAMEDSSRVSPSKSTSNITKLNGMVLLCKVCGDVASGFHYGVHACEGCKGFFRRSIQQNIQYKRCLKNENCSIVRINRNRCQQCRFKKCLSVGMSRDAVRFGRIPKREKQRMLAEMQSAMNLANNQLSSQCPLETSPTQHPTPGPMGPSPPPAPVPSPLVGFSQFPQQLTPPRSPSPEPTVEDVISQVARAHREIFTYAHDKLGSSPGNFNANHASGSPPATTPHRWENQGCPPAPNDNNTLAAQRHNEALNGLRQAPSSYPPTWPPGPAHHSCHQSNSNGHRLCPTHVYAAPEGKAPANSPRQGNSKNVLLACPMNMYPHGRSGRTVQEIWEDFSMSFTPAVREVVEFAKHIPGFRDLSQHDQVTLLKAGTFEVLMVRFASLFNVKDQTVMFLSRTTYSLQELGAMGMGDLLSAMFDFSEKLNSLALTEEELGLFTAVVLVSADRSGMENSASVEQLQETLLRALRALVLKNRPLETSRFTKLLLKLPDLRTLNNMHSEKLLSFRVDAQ
In words: Agonist activity at Rev-Erbalpha expressed in HEK293 cells coexpressing […] promoter assessed as repression of transcription at 10 uM after 24 hrs by dual-Glo luciferase assay relative to control. The data set is classed as functional, cell-based. The essentials: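 Cells co-transfected with full-length Rev-erbα expression plasmid plus Bmal1 promoter-luciferase reporter; renilla luciferase for normalization and toxicity check. Average of 2 or more experiments.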

The target of data set [2] is T2, Nuclear receptor subfamily 1 group D member 1 (Homo sapiens, UniProt P20393).
T2 sequence (P20393 whole entry): T1 sequence (whole entry)
In words: Agonist activity at Rev-Erbalpha expressed in HEK293 cells coexpressing […] promoter assessed as repression of transcription after 24 hrs by dual-Glo luciferase assay. Format: functional, cell-based. The essentials:
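Cells co-transfected with full-length Rev-erbα expression plasmid and Bmal1 promoter-driven luciferase reporter. Renilla luciferase used for normalization and toxicity monitoring. Average of 2 or more experiments.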

Data set [3] is described as follows: Drug uptake in C57BL/6 mouse brain at 50 mg/kg, ip measured after 8 hrs by LC-MS/MS analysis.
Data set [4] is described as follows: Plasma concentration in C57BL/6 mouse at 10 mg/kg, ip measured after 2 hrs by LC-MS/MS analysis. The data set is classed as ADME, organism-based. More on the design: dose 10 mg/kg, route intraperitoneal. In a few lines:
(§1)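 C57Bl6 mice (n = 3) given 10 mg/kg IP in 10:10:80 DMSO:Tween:water; blood and brain collected at 2 h. Plasma frozen at −80°C. Plasma and brain mixed with acetonitrile (1:5 v:v or w:v), brain probe-sonicated. Drug quantified by LC-MS/MS against standards in plasma or blank brain matrix.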

Data set [5] can be described thus: Drug uptake in C57BL/6 mouse brain at 10 mg/kg, ip measured after 2 hrs by LC-MS/MS analysis. Format: ADME, organism-based. Also on record: dose 10 mg/kg, route intraperitoneal. The settings on record: read-out: Drug uptake. In a few lines:
as §1

A value given as a limit tells only on which side of the number the result lay.

Consider 46 compounds from ChEMBL document CHEMBL2057134, “Small molecule tertiary amines as agonists of the nuclear hormone receptor Rev-erbα” (Bioorg Med Chem Lett, 2012).

One may read the EC50 as the midpoint of the concentration-response curve.

In the case of `CC(=O)N1CCC(CN(Cc2ccc(Cl)cc2)Cc2ccc([N+](=O)[O-])s2)C1` (racemic), in data set [1], the Ratio is 0.35. Besides, the EC50 in data set [2] is 1600 nM.

For `O=[N+]([O-])c1ccc(CN(Cc2ccc(Cl)cc2)Cc2nc3ccccc3s2)s1`, in data set [1], the Ratio is 0.5. Moreover, in data set [2], the 50% effective concentration (EC50) is 4000 nM.

Take `CC(C)(C)OC(=O)CN(Cc1ccc(Cl)cc1)Cc1nc2ccccc2s1`: the Ratio in data set [1] worked out at 0.82.

As to `O=[N+]([O-])c1ccc(CN(Cc2ccc(Cl)cc2)CC2COc3ccccc3O2)s1` (racemic), the Ratio in data set [1] came to 0.4. Further, the concentration giving a half-maximal response (EC50) in data set [2] was found to be 7800 nM.

With `CC(C)(C)OC(=O)CN(Cc1ccc(F)cc1)Cc1ccc([N+](=O)[O-])s1`, in data set [1], the Ratio is 0.77. The EC50 in data set [2] came to 2000 nM.

For the compound `Cc1ccc(S(=O)(=O)N(CC(=O)OC(C)(C)C)Cc2ccc([N+](=O)[O-])s2)cc1`, in data set [1], the Ratio stood at 0.5. Besides, in data set [2], the EC50 turned out to be 3000 nM.

With `COC(=O)CN(Cc1ccc(Cl)cc1)Cc1ccc([N+](=O)[O-])s1`, in data set [1], the Ratio is 0.8. Also, in data set [2], the 50% effective concentration (EC50) is 3900 nM.

Regarding `O=C(Nc1ccccc1)N1CCC(CN(Cc2ccc(Cl)cc2)Cc2ccc([N+](=O)[O-])s2)C1` (racemic), in data set [1], the Ratio amounted to 0.33. The EC50 in data set [2] was determined as 620 nM.

For the compound `CC(C)(C)OC(=O)N1CCCC(N(Cc2ccc(Cl)cc2)Cc2ccc([N+](=O)[O-])s2)C1` (racemic), the Ratio in data set [1] came out at 0.14.

For `CCOC(=O)N1CCC(CN(Cc2ccc(Cl)cc2)Cc2ccc([N+](=O)[O-])s2)C1` (racemic) [SR9009], the concentration at 8 h in data set [3] is 8700 nM.

Consider `O=[N+]([O-])c1ccc(CN(Cc2ccc(Cl)cc2)CC2CCN(Cc3ccccc3)C2)s1` (racemic), for which, in data set [1], the Ratio was 1.

For the compound `CC(C)(C)OC(=O)N1CCC(CN(Cc2ccc(Cl)cc2)Cc2ccc([N+](=O)[O-])s2)C1` (racemic), in data set [1], the Ratio is 0.33. In addition, the 50% effective concentration (EC50) in data set [2] was found to be 1800 nM.

Regarding `CC(C)(C)OC(=O)CNCc1ccc(Cl)cc1`, the Ratio in data set [1] stood at 1.2.

For `CC(C)(C)OC(=O)CN(Cc1ccc(Cl)cc1)Cc1cccs1`, in data set [1], the Ratio was found to be 0.93.

On to `CC(C)(C)OC(=O)N1CCC(CN(Cc2ccc(Cl)cc2)Cc2ccc([N+](=O)[O-])s2)CC1`, for which the Ratio in data set [1] stood at 0.8.

In the case of `CC(C)(C)OC(=O)CN(Cc1ccccc1)Cc1ccc([N+](=O)[O-])s1`, the Ratio in data set [1] stood at 1.1.

For `COc1ccc(CN(CC(=O)OC(C)(C)C)Cc2ccc([N+](=O)[O-])s2)cc1`, the Ratio in data set [1] came out at 0.68. For the same compound, in data set [2], the half-maximal effective concentration (EC50) was found to be 2900 nM.

As to `Cc1ccc(S(=O)(=O)N(Cc2ccc(Cl)cc2)Cc2ccc([N+](=O)[O-])s2)cc1`, the Ratio in data set [1] worked out at 0.5. Besides, the concentration for a half-maximal effect (EC50) in data set [2] was 2500 nM.

`CCCCNC(=O)N1CCC(CN(Cc2ccc(Cl)cc2)Cc2ccc([N+](=O)[O-])s2)C1` (racemic): the Ratio in data set [1] stood at 0.35. Besides, the concentration at 2 h in data set [4] amounted to 530 nM; in data set [5] it was 240 nM. Also, the EC50 in data set [2] worked out at 670 nM.

In the case of `CC(C)(C)OC(=O)CN(Cc1ccc(Cl)cc1)CC1CCCC1`, the Ratio in data set [1] was found to be 1.1.

On to `N#CCN(Cc1ccc(Cl)cc1)Cc1ccc([N+](=O)[O-])s1`, for which, in data set [1], the Ratio is 0.79. Besides, the EC50 in data set [2] stood at 2500 nM.

As to `CC(C)(C)OC(=O)CN(Cc1ccc([N+](=O)[O-])cc1)Cc1ccc([N+](=O)[O-])s1`, the Ratio in data set [1] turned out to be 0.58. Moreover, the EC50 in data set [2] came out at 2500 nM.

With `CC(C)(C)OC(=O)CN(Cc1ccc(Cl)cc1)Cc1cnc[nH]1`, in data set [1], the Ratio amounted to 0.88.

Consider `CC(C)(C)OC(=O)CN(Cc1ccc([N+](=O)[O-])s1)C(=O)c1cccc2ccccc12`, for which, in data set [1], the Ratio was determined as 0.48. For the same compound, in data set [2], the half-maximal effective concentration (EC50) is 2600 nM.

With `O=[N+]([O-])c1ccc(CN(Cc2ccc(Cl)cc2)CC2CCN(S(=O)(=O)c3cccc4ccccc34)C2)s1` (racemic), the Ratio in data set [1] was determined as 0.45. Moreover, the 50% effective concentration (EC50) in data set [2] stood at 450 nM.

With `NC(=O)CN(Cc1ccc(Cl)cc1)Cc1ccc([N+](=O)[O-])s1`, the Ratio in data set [1] was 0.75. Moreover, in data set [2], the EC50 amounted to 3000 nM.

Turning to `CC(C)(C)OC(=O)CN(Cc1ccc2ccccc2c1)Cc1ccc([N+](=O)[O-])s1`, the Ratio in data set [1] turned out to be 0.6.

Turning to `O=C(Nc1ccc([N+](=O)[O-])cc1)N1CCC(CN(Cc2ccc(Cl)cc2)Cc2ccc([N+](=O)[O-])s2)C1` (racemic), the Ratio in data set [1] worked out at 0.37. Further, in data set [2], the EC50 amounted to 400 nM.

Take `O=[N+]([O-])c1ccc(CN(Cc2ccc(Cl)cc2)Cc2ccc3ccccc3c2)s1`: in data set [1], the Ratio was determined as 0.7. Also, the half-maximal effective concentration (EC50) in data set [2] was found to be 8800 nM.

Consider `O=C(c1cccc2ccccc12)N(Cc1ccc(Cl)cc1)Cc1ccc([N+](=O)[O-])s1`, for which, in data set [1], the Ratio is 0.4. Besides, the 50% effective concentration (EC50) in data set [2] worked out at 2600 nM.

On to `CC(C)(C)OC(=O)CN(Cc1ccc([N+](=O)[O-])s1)S(=O)(=O)c1cccc2ccccc12`, for which the Ratio in data set [1] came to 0.37. Moreover, the EC50 in data set [2] turned out to be 800 nM.

In the case of `O=[N+]([O-])c1ccc(CN(Cc2ccc(Cl)cc2)Cc2ccc(C(F)(F)F)cc2)s1`, the Ratio in data set [1] was determined as 0.45. Further, the EC50 in data set [2] is 5500 nM.

As for `C=CCOC(=O)N1CCC(CN(Cc2ccc(Cl)cc2)Cc2ccc([N+](=O)[O-])s2)C1` (racemic), the Ratio in data set [1] is 0.35. For the same compound, the half-maximal effective concentration (EC50) in data set [2] is 670 nM.

For the compound `CS(=O)(=O)N1CCC(CN(Cc2ccc(Cl)cc2)Cc2ccc([N+](=O)[O-])s2)C1` (racemic), the Ratio in data set [1] was 0.3. The concentration at 2 h in data set [4] was 540 nM; in data set [5] it was 1300 nM. The EC50 in data set [2] is 570 nM.

Consider `O=[N+]([O-])c1ccc(CN(Cc2ccc(Cl)cc2)CC2CCCCC2)s1`, for which the Ratio in data set [1] was determined as 0.3. Moreover, in data set [2], the EC50 was found to be 7400 nM.

On to `Cc1ccc(S(=O)(=O)N2CCC(CN(Cc3ccc(Cl)cc3)Cc3ccc([N+](=O)[O-])s3)C2)cc1` (racemic), for which the Ratio in data set [1] was over 1.

For the compound `CC(C)(C)OC(=O)N1CCCC(CN(Cc2ccc(Cl)cc2)Cc2ccc([N+](=O)[O-])s2)C1` (racemic), in data set [1], the Ratio was 0.9.

For `CC(C)(C)OC(=O)CN(Cc1ccc([N+](=O)[O-])s1)Cc1cccc2ccccc12`, the Ratio in data set [1] was determined as 0.6. Besides, in data set [2], the EC50 turned out to be 2500 nM.

Consider `CN1CCC(CN(Cc2ccc(Cl)cc2)Cc2ccc([N+](=O)[O-])s2)C1` (racemic), for which the Ratio in data set [1] amounted to 0.95.

Consider `O=C(Oc1ccccc1)N1CCC(CN(Cc2ccc(Cl)cc2)Cc2ccc([N+](=O)[O-])s2)C1` (racemic), for which the Ratio in data set [1] is 0.55.

Consider `O=C(O)CN(Cc1ccc(Cl)cc1)Cc1ccc([N+](=O)[O-])s1`, for which the Ratio in data set [1] came to 0.85.

In the case of `CC(C)(C)OC(=O)N1CCC(N(Cc2ccc(Cl)cc2)Cc2ccc([N+](=O)[O-])s2)CC1`, the Ratio in data set [1] was found to be 0.31.

As for `CC(C)(C)OC(=O)N1CCC(N(Cc2ccc(Cl)cc2)Cc2ccc([N+](=O)[O-])s2)C1` (racemic), the Ratio in data set [1] was determined as 0.24. In addition, the EC50 in data set [2] came out at 1600 nM.

In the case of `CS(=O)(=O)n1ccc(CN(Cc2ccc(Cl)cc2)Cc2ccc([N+](=O)[O-])s2)c1`, the Ratio in data set [1] turned out to be 1.

Regarding `O=[N+]([O-])c1ccc(CN(Cc2ccc(Cl)cc2)CC2CCN(S(=O)(=O)Cc3ccccc3)C2)s1` (racemic), the Ratio in data set [1] is 0.4. In data set [2], the EC50 amounted to 630 nM.

For the compound `CC(C)(C)OC(=O)CN(Cc1ccncc1)Cc1ccc(Cl)cc1`, the Ratio in data set [1] amounted to 0.81.
